How the values were obtained:
[1] = system: Human immunodeficiency virus 1; assay: Cytotoxicity activity of compound in PM1 cells against BAl (M) Macrophage tropic virus that utilizes the CCR5 virus was determined; format: functional; settings: Human immunodeficiency virus 1, PM1
Method in brief: (§1)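 CC50 in µM, measured as cytotoxicity toward the host cells used for the antiviral assays, either MT-2 or PM1 cells.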

[2] = system: Human immunodeficiency virus 1; assay: Inhibitory activity of compound against BAl (M) Macrophage tropic virus that utilizes the CCR5 co-receptor was determined; format: functional, organism-based; settings: Human immunodeficiency virus 1, CCR5
[3] = Cytotoxicity activity of compound in MT-2 cells against LAI (T) tropic virus that utilizes the CXCR-4 co-receptor virus was determined; format: functional; settings: MT2; method in brief: as §1
[4] = Inhibitory activity of compound against LAI (T) tropic virus that utilizes the CXCR-4 co-receptor was determined; format: functional
[5] = Inhibitory activity of compound against NL4-3 (T) tropic virus that utilizes the CXCR-4 co-receptor was determined; format: functional, nl4-3 tropic virus
[6] = system: Human immunodeficiency virus 1; assay: Inhibitory activity of compound against SF-162 (M) Macrophage tropic virus that utilizes the CCR5 was determined; format: functional, organism-based, sf-162 macrophage tropic virus; settings: Human immunodeficiency virus 1, CCR5
[7] = system: Human immunodeficiency virus 1; assay: Inhibitory activity of compound against SF-2 (T) tropic virus that utilizes the CXCR-4 co-receptor was determined; format: functional, organism-based, sf-2 tropic virus
[8] = system: Human immunodeficiency virus 1; assay: Cytotoxicity activity of compound in MT-2 cells against TLAV (dual) virus that utilizes both CXR4 and CCR5 co-receptor virus was determined; format: functional; settings: Human immunodeficiency virus 1, TLAV, MT2; method in brief: as §1
[9] = system: Human immunodeficiency virus 1; assay: Inhibitory activity of compound against TLAV (dual) virus that utilizes both CXR4 and CCR5 co-receptor virus was determined; format: functional, organism-based; settings: Human immunodeficiency virus 1, TLAV
[10] = Oral bioavailability after peroral administration of 5(mg/kg) polyethelene glycol in rat was determined; format: ADME, organism-based; settings: in vivo
Method in brief: (§2)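 Given to rat, dog and cynomolgus monkey as a solution in poly(ethylene glycol) 400/ethanol (90:10 v/v), by intravenous and oral (po) dosing. The iv/po dose pairs in mg/kg were 5/5 or 1/5 in rat and 2/10 or 0.67/3.4 in dog and monkey. Plasma sampling gave Fpo (%), oral Cmax (µM), CLtot (mL/min/kg) and Vss (L/kg).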

[11] = The total clearance time in dog was determined; format: ADME, organism-based, Canis lupus familiaris; settings: in vivo, read-out: CLtotal; method in brief: as §2
[12] = The total clearance time in monkey was determined; format: ADME, organism-based; settings: simiiformes, in vivo; read-out: CLtotal; method in brief: as §2
[13] = The total clearance time in rat was determined; format: ADME, organism-based; settings: in vivo, read-out: CLtotal; method in brief: as §2
[14] = Oral bioavailability after paroral administration of 10 (mg/kg) polyethelene glycol in dog was determined; format: ADME, organism-based, Canis lupus familiaris; settings: in vivo; method in brief: as §2
[15] = Oral bioavailability after paroral administration of 10 (mg/kg) polyethelene glycol in monkey was determined; format: ADME, organism-based; settings: primates, in vivo; method in brief: as §2
[16] = The maximum plasma concentration of compound after paroral administration of 10 (mg/kg) polyethelene glycol in monkey was determined; format: ADME, organism-based; design: dose 10 mg/kg, route oral; settings: simiiformes, po; method in brief: as §2
[17] = The maximum plasma concentration of compound after peroral administration of 5(mg/kg) polyethelene glycol in rat was determined; format: ADME, organism-based; design: dose 5 mg/kg, route oral; settings: po; method in brief: as §2
[18] = The volume of distribution of compound a was determined in dog; format: ADME, organism-based, Canis lupus familiaris; settings: in vivo, read-out: Vss; method in brief: as §2
[19] = The volume of distribution of compound was determined in monkey; format: ADME, organism-based; settings: simiiformes, in vivo; read-out: Vss; method in brief: as §2
[20] = The volume of distribution of compound was determined in rat; format: ADME, organism-based; settings: in vivo, read-out: Vss; method in brief: as §2
[21] = system: Human immunodeficiency virus 1; assay: Cytotoxicity activity of compound against BAl (M) Macrophage tropic virus that utilizes the CCR5 virus was determined; format: functional; settings: Human immunodeficiency virus 1, CCR5; method in brief: as §1
[22] = system: Human immunodeficiency virus 1; assay: Inhibitory activity of compound in MT-2 cells against JRFL (M) Macrophage tropic virus that utilizes the CCR5 was determined; format: functional, organism-based
[23] = system: Human immunodeficiency virus 1; assay: Cytotoxicity activity of compound against TLAV (dual) virus that utilizes both CXR4 and CCR5 co-receptor virus was determined; format: functional; settings: Human immunodeficiency virus 1, TLAV; method in brief: as §1
[24] = The maximum plasma concentration of compound after paroral administration of 10 (mg/kg) polyethelene glycol in dog was determined; format: ADME, organism-based, Canis lupus familiaris; design: dose 10 mg/kg, route oral; settings: po; method in brief: as §2
[25] = Oral bioavailability after paroral administration of 5(mg/kg) polyethelene glycol in rat was determined; format: ADME, organism-based; settings: in vivo
Method in brief: (§3)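 Oral dosing as a solution in PEG 400/ethanol (90:10 v/v). Separate iv arms were used for comparison: rat 1 mg/kg iv vs 5 mg/kg po, dog and cynomolgus monkey 0.67 mg/kg iv vs 3.4 mg/kg po. Oral bioavailability (Fpo, %) was derived from plasma exposure after oral relative to intravenous dosing.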

[26] = Oral bioavailability after paroral administration of 3.4(mg/kg) polyethelene glycol in dog was determined; format: ADME, organism-based, Canis lupus familiaris; settings: in vivo; method in brief: as §3
[27] = Oral bioavailability after paroral administration of 3.4(mg/kg) polyethelene glycol in monkey was determined; format: ADME, organism-based; settings: primates, in vivo; method in brief: as §3
[28] = The maximum plasma concentration of compound after paroral administration of 3.4(mg/kg) polyethelene glycol in dog was determined; format: ADME, organism-based, Canis lupus familiaris; design: dose 3.4 mg/kg, route oral; settings: po; method in brief: as §2
[29] = The maximum plasma concentration of compound after paroral administration of 3.4(mg/kg) polyethelene glycol in monkey was determined; format: ADME, organism-based; design: dose 3.4 mg/kg, route oral; settings: simiiformes, po; method in brief: as §2
[30] = The maximum plasma concentration of compound after paroral administration of 5(mg/kg) polyethelene glycol in rat was determined; format: ADME, organism-based; design: dose 5 mg/kg, route oral; settings: po; method in brief: as §2
[31] = The volume of distribution of compound against rat was determined; format: ADME, organism-based; settings: in vivo, read-out: Vss; method in brief: as §2
[32] = The volume of distribution of compound was determined in dog; format: ADME, organism-based, Canis lupus familiaris; settings: in vivo, read-out: Vss; method in brief: as §2
[33] = system: Human immunodeficiency virus 1; assay: Inhibitory activity of compound against JRFL (M) Macrophage tropic virus that utilizes the CCR5 was determined; format: functional, organism-based; settings: Human immunodeficiency virus 1, CCR5

| Compound | CC50 [1] | EC50 [2] | CC50 [3] | EC50 [4] | EC50 [5] | EC50 [6] | EC50 [7] | CC50 [8] | EC50 [9] | clearance [11] | clearance [12] | clearance [13] | Vd [19] | also measured |
| --- | --- | --- | --- | --- | --- | --- | --- | --- | --- | --- | --- | --- | --- | --- |
| O=C(C(=O)N1CCN(C(=O)c2ccccc2)CC1)c1c[nH]c2ccccc12 | > 200000 nM | 28700 nM | 145000 nM | 86 nM | 5130 nM | 230 nM | 1030 nM | 145000 nM | 149 nM |  |  |  |  |  |
| O=C(C(=O)N1CCN(C(=O)c2ccccc2)CC1)c1c[nH]c2cccc(F)c12 |  | 18.1 nM | 146000 nM | 2.93 nM | 30.8 nM |  | 62.4 nM |  | 13.6 nM | 2.4 mL/min/kg | 3.1 mL/min/kg | 48 mL/min/kg | 0.24 L/kg | bioavailability [10]: 9.4%; bioavailability [14]: 100%; bioavailability [15]: 100%; Cmax [16]: 34 µM; Cmax [17]: 0.15 µM; Vd [18]: 1.8 L/kg; Vd [20]: 0.99 L/kg; CC50 [21]: 52500 nM; EC50 [22]: 2.39 nM; CC50 [23]: 146000 nM; Cmax [24]: 18 µM |
| COc1ccnc2[nH]cc(C(=O)C(=O)N3CCN(C(=O)c4ccccc4)C[C@H]3C)c12 | > 300000 nM | 15.5 nM | > 300000 nM | 2.68 nM | 2.94 nM | 3.46 nM | 26.5 nM | > 300000 nM | 0.85 nM | 5.2 mL/min/kg | 10 mL/min/kg | 32 mL/min/kg | 0.39 L/kg | bioavailability [25]: 19%; bioavailability [26]: 77%; bioavailability [27]: 24%; Cmax [28]: 7.4 µM; Cmax [29]: 0.51 µM; Cmax [30]: 0.22 µM; Vd [31]: 0.56 L/kg; Vd [32]: 0.47 L/kg; EC50 [33]: 1.47 nM |

Source: ChEMBL document CHEMBL1145109, “Discovery of 4-benzoyl-1-[(4-methoxy-1H- pyrrolo[2,3-b]pyridin-3-yl)oxoacetyl]-2- (R)-methylpiperazine (BMS-378806): a novel HIV-1 attachment inhibitor that interferes with CD4-gp120 interactions” (J Med Chem, 2003)
